Measured values as given in ChEMBL document CHEMBL1909525, “Synthesis and anticonvulsant activity of novel 2,6-diketopiperazine derivatives. Part 1: perhydropyrrole[1,2-a]pyrazines” (Eur J Med Chem, 2011).
Active and inactive are the calls of the source. No cut-off for these calls is given here.

Experiments:
Format in all cases: functional, organism-based
Mus musculus [1] = test: Anticonvulsant activity in albino Carworth Farms No.1 mouse assessed as protection against electric-current for 3 secs-induced seizure at 75 mg/kg, ip after 0.25 hrs by 6Hz minimal clonic seizure test; parameters: dose 75 mg/kg
Outline: (§1)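 6 Hz psychomotor seizure test in mice. Compound given i.p. as a suspension in 0.5% methylcellulose. Corneal stimulation at 32 mA, 0.2-ms monopolar rectangular pulses at 6 Hz for 3 s, from a constant-current device. Tests run 0.25–4 h after dosing. A mouse counted as protected if it resumed normal exploratory behaviour within 10 s; scored as protected/tested.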

Mus musculus [2] = test: Anticonvulsant activity in albino Carworth Farms No.1 mouse assessed as protection against electric-current for 3 secs-induced seizure at 75 mg/kg, ip after 4 hrs by 6Hz minimal clonic seizure test; parameters: dose 75 mg/kg; outline: as §1
Mus musculus [3] = test: Anticonvulsant activity in albino Carworth Farms No.1 mouse assessed as protection against maximal electroshock-induced seizure at 30 mg/kg, ip after 0.5 hrs; parameters: dose 30 mg/kg
Outline: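 Mouse MES test with compound given i.p. (30, 100 or 300 mg/kg) in 0.5% methylcellulose; tested at 0.5 and 4 h. Corneal stimulus of 50 mA at 60 Hz for 0.2 s, electrodes primed with 0.5% butacaine in 0.9% NaCl. Protection is abolition of hindlimb tonic extension; scored as protected/tested.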

`O=C1NC(=O)[C@@H]2CCCN2[C@H]1c1ccccc1` was tested, and the Activity (Mus musculus [1]) was “Active”, the Activity (Mus musculus [2]) was “inactive” and the Activity (Mus musculus [3]) was “inactive”.
